According to ChEMBL document CHEMBL3779767, “Identification of potent and selective MTH1 inhibitors” (Bioorg Med Chem Lett, 2016):
Active and inactive are the calls of the source. The rule behind the calls is not given here.

Assays:
[1] = Plasma protein binding in human; format: ADME, cell-free; settings: read-out: PPB (converted)
[2] = system: Tyrosine-protein kinase ABL1 (Homo sapiens), P00519 [T315I]; assay: Inhibition of partial length human ABL1 T315I mutant phosphorylation expressed in mammalian system at 1 uM
Outline: (§1)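 Single-point screen within a 97-kinase profiling panel, with the test compound at 1 µM.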

[3] = molecular target: Atypical kinase COQ8A, mitochondrial (Homo sapiens) (UniProt Q8NI60); assay: Inhibition of partial length human ADCK3 expressed in bacterial system at 1 uM; outline: as §1
[4] = molecular target: RAC-beta serine/threonine-protein kinase (Homo sapiens) (UniProt P31751); assay: Inhibition of partial length human AKT2 expressed in bacterial system at 1 uM; outline: as §1
[5] = molecular target: Aurora kinase A (Homo sapiens) (UniProt O14965); assay: Inhibition of partial length human Aurora A expressed in mammalian system at 1 uM; outline: as §1
[6] = molecular target: Bone morphogenetic protein receptor type-2 (Homo sapiens) (UniProt Q13873); assay: Inhibition of partial length human BMPR2 expressed in mammalian system at 1 uM; outline: as §1
[7] = molecular target: Cyclin-dependent kinase 3 (Homo sapiens) (UniProt Q00526); assay: Inhibition of partial length human CDK3 expressed in bacterial system at 1 uM; outline: as §1
[8] = molecular target: Cyclin-dependent kinase 7 (Homo sapiens) (UniProt P50613); assay: Inhibition of partial length human CDK7 expressed in mammalian system at 1 uM; outline: as §1
[9] = molecular target: Macrophage colony-stimulating factor 1 receptor (Homo sapiens) (UniProt P07333); assay: Inhibition of partial length human CSF1R expressed in bacterial system at 1 uM; outline: as §1
[10] = molecular target: Casein kinase I isoform gamma-2 (Homo sapiens) (UniProt P78368); assay: Inhibition of partial length human CSNK1G2 expressed in bacterial system at 1 uM; outline: as §1
[11] = molecular target: Epidermal growth factor receptor (Homo sapiens) (UniProt P00533); assay: Inhibition of partial length human EGFR expressed in bacterial system at 1 uM; outline: as §1
[12] = molecular target: Insulin receptor (Homo sapiens) (UniProt P06213); assay: Inhibition of partial length human INSR expressed in mammalian system at 1 uM; outline: as §1
[13] = molecular target: Mitogen-activated protein kinase 9 (Homo sapiens) (UniProt P45984); assay: Inhibition of partial length human JNK2 expressed in mammalian system at 1 uM; outline: as §1
[14] = molecular target: Mitogen-activated protein kinase 10 (Homo sapiens) (UniProt P53779); assay: Inhibition of partial length human JNK3 expressed in mammalian system at 1 uM; outline: as §1
[15] = system: Mast/stem cell growth factor receptor Kit (Homo sapiens), P10721 [D816V]; assay: Inhibition of partial length human KIT D816V mutant expressed in bacterial system at 1 uM
Outline: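 Single-concentration screen at 1 µM test concentration, run as part of a commercial binding/activity profiling panel covering 97 kinases.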

[16] = molecular target: MAP/microtubule affinity-regulating kinase 3 (Homo sapiens) (UniProt P27448); assay: Inhibition of partial length human MARK3 expressed in bacterial system at 1 uM; outline: as §1
[17] = molecular target: Hepatocyte growth factor receptor (Homo sapiens) (UniProt P08581); assay: Inhibition of partial length human MET expressed in bacterial system at 1 uM
Outline: (§2)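 Single-concentration screen across a panel of 97 kinases, with the test compound at 1 uM.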

[18] = molecular target: MAP kinase-interacting serine/threonine-protein kinase 2 (Homo sapiens) (UniProt Q9HBH9); assay: Inhibition of partial length human MKNK2 expressed in mammalian system at 1 uM; outline: as §2
[19] = molecular target: Mitogen-activated protein kinase 14 (Homo sapiens) (UniProt Q16539); assay: Inhibition of partial length human p38alpha expressed in bacterial system at 1 uM; outline: as §2
[20] = molecular target: Mitogen-activated protein kinase 11 (Homo sapiens) (UniProt Q15759); assay: Inhibition of partial length human p38beta expressed in bacterial system at 1 uM; outline: as §2
[21] = molecular target: 3-phosphoinositide-dependent protein kinase 1 (Homo sapiens) (UniProt O15530); assay: Inhibition of partial length human PDPK1 expressed in bacterial system at 1 uM; outline: as §2
[22] = molecular target: cAMP-dependent protein kinase catalytic subunit alpha (Homo sapiens) (UniProt P17612); assay: Inhibition of partial length human PKACalpha expressed in bacterial system at 1 uM; outline: as §2
[23] = molecular target: Serine/threonine-protein kinase PLK4 (Homo sapiens) (UniProt O00444); assay: Inhibition of partial length human PLK4 expressed in mammalian system at 1 uM; outline: as §2
[24] = molecular target: Protein kinase C epsilon type (Homo sapiens) (UniProt Q02156); assay: Inhibition of partial length human PRKCE expressed in mammalian system at 1 uM; outline: as §2
[25] = molecular target: Serine/threonine-protein kinase RIO2 (Homo sapiens) (UniProt Q9BVS4); assay: Inhibition of partial length human RIOK2 expressed in mammalian system at 1 uM; outline: as §2
[26] = molecular target: TGF-beta receptor type-1 (Homo sapiens) (UniProt P36897); assay: Inhibition of partial length human TGFBR1 expressed in bacterial system at 1 uM; outline: as §2
[27] = molecular target: Non-receptor tyrosine-protein kinase TYK2 (Homo sapiens) (UniProt P29597); assay: Inhibition of partial length human TYK2 JH1catalytic domain expressed in mammalian system at 1 uM; outline: as §2
[28] = molecular target: Vascular endothelial growth factor receptor 2 (Homo sapiens) (UniProt P35968); assay: Inhibition of partial length human VEGFR2 expressed in mammalian system at 1 uM; outline: as §2
[29] = Half life in mouse liver microsomes; format: ADME
Outline: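 Incubated with human or mouse liver microsomes; the read-out was intrinsic clearance alongside half-life, given in hours.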

[30] = Half life in rat plasma; format: ADME, cell-free
Outline: (§3)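 Plasma stability was measured in human and rat plasma, with half-life reported in hours.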

[31] = Half life in human plasma; format: ADME, cell-free; outline: as §3
[32] = Fraction unbound in human plasma; format: ADME, cell-free
MDA-MB-231 = assay: Antiproliferative activity against human MDA-MB-231 cells assessed as change in phenotypic response measured after prolonged treatment; format: functional, cell-based
HCT-116 [33] = assay: Antiproliferative activity against human HCT116 cells assessed as change in phenotypic response measured after prolonged treatment; format: functional, cell-based
U2OS [34] = assay: Antiproliferative activity against human U2OS cells assessed as change in phenotypic response measured after prolonged treatment; format: functional, cell-based
BJ [35] = assay: Cytotoxicity against human BJ cells assessed as change in phenotypic response up to 50 uM; format: cell-based
HMEC [36] = assay: Cytotoxicity against human HMEC cells assessed as change in phenotypic response up to 50 uM; format: cell-based
MRC5 [37] = assay: Cytotoxicity against human MRC5 cells assessed as change in phenotypic response up to 50 uM; format: cell-based
HCT-116 [38] = assay: Antiproliferative activity against human HCT116 cells assessed as change in phenotypic response up to 50 uM; format: functional, cell-based
SW480 = assay: Antiproliferative activity against human SW480 cells assessed as change in phenotypic response up to 50 uM; format: functional, cell-based
U2OS [39] = assay: Antiproliferative activity against human U2OS cells assessed as change in phenotypic response up to 50 uM; format: functional, cell-based
BJ [40] = assay: Cytotoxicity against human BJ cells assessed as change in phenotypic response measured after prolonged treatment; format: cell-based
HMEC [41] = assay: Cytotoxicity against human HMEC cells assessed as change in phenotypic response measured after prolonged treatment; format: cell-based
MRC5 [42] = assay: Cytotoxicity against human MRC5 cells assessed as change in phenotypic response measured after prolonged treatment; format: cell-based

Chain of Protein kinase C epsilon type (Homo sapiens) (Q02156 whole entry): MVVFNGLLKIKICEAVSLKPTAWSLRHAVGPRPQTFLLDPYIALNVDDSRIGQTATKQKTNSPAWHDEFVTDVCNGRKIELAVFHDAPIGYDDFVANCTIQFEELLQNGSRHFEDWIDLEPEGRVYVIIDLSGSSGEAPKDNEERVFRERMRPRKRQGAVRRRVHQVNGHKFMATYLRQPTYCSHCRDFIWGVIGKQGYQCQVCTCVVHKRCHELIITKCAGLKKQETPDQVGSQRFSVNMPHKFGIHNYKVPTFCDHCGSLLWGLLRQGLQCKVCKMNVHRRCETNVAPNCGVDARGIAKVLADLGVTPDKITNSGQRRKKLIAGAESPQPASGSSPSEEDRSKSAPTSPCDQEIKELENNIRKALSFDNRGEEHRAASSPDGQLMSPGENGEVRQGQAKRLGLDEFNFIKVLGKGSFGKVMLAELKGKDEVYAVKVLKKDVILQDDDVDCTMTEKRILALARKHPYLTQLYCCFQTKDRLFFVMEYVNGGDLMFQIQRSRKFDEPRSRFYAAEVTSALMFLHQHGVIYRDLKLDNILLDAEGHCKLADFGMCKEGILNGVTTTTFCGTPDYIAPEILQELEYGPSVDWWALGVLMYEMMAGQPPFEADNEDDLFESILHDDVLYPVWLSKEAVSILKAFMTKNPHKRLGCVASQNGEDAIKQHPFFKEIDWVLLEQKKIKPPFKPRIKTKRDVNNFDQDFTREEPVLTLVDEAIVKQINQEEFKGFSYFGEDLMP
Chain of Cyclin-dependent kinase 7 (Homo sapiens) (P50613 whole entry): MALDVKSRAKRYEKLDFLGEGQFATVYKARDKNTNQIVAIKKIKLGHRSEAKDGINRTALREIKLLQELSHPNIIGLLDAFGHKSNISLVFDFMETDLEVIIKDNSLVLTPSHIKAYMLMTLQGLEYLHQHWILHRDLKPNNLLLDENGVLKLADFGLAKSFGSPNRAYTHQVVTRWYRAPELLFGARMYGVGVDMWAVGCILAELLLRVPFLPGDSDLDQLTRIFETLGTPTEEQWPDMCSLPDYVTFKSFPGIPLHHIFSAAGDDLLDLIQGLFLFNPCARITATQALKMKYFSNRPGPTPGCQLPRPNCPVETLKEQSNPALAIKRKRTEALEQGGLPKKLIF
Chain of Insulin receptor (Homo sapiens) (P06213 28-758 limits assumed): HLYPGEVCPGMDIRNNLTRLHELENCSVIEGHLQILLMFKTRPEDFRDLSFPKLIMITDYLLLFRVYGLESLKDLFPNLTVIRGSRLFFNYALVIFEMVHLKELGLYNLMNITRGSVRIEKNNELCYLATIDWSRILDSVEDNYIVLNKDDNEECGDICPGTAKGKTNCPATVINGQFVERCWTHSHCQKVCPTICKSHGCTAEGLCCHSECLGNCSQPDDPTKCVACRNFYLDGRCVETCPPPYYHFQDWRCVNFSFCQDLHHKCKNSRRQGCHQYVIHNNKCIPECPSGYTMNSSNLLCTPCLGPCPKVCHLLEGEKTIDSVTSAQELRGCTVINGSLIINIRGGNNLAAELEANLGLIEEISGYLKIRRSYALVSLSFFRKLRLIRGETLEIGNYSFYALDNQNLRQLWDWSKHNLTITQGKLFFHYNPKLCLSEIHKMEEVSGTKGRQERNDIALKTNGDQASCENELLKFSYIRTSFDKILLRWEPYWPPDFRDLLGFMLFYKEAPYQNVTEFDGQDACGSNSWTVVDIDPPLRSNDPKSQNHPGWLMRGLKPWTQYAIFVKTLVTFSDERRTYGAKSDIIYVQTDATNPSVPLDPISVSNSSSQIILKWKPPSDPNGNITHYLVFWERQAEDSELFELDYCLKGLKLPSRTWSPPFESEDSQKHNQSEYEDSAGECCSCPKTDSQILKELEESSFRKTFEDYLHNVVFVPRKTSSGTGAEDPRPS
Chain of Insulin receptor (Homo sapiens) (P06213 763-1382 limits assumed): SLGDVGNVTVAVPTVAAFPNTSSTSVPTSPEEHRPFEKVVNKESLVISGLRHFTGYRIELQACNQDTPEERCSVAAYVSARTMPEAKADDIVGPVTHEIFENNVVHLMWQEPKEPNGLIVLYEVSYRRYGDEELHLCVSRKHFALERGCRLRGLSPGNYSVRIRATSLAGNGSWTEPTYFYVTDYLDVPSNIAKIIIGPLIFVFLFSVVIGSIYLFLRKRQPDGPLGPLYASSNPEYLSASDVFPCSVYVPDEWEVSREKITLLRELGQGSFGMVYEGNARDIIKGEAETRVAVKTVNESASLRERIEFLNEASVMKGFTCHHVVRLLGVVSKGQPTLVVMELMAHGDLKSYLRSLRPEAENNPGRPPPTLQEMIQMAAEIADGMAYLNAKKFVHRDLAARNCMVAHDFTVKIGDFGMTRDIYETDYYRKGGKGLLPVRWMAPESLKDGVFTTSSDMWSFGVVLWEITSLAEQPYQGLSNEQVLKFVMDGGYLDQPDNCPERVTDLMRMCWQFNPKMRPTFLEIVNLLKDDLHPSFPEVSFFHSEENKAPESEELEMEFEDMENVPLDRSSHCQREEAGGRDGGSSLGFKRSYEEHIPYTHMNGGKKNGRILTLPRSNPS
Chain of Cyclin-dependent kinase 3 (Homo sapiens) (Q00526 whole entry, looked up): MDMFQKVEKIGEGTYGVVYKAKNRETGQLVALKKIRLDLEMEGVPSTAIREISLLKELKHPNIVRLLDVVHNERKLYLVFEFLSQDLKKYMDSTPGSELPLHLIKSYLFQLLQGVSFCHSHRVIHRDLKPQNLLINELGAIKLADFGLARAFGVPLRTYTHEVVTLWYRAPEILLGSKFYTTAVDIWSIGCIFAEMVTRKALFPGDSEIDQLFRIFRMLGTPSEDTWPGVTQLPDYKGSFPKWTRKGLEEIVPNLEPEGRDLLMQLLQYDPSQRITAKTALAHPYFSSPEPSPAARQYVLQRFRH
Chain of Mitogen-activated protein kinase 9 (Homo sapiens) (P45984 whole entry, looked up): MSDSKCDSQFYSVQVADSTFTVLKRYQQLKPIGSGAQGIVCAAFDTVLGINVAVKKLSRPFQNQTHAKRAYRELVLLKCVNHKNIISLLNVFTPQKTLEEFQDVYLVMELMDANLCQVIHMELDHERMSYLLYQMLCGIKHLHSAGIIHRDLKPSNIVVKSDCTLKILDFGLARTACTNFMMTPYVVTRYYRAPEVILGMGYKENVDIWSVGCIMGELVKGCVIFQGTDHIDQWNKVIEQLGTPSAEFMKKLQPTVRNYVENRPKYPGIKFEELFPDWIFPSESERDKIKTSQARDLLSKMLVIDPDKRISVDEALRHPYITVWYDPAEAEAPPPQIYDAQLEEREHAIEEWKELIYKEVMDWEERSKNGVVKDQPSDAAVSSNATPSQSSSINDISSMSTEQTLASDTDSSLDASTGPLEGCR
Chain of Bone morphogenetic protein receptor type-2 (Homo sapiens) (Q13873 whole entry): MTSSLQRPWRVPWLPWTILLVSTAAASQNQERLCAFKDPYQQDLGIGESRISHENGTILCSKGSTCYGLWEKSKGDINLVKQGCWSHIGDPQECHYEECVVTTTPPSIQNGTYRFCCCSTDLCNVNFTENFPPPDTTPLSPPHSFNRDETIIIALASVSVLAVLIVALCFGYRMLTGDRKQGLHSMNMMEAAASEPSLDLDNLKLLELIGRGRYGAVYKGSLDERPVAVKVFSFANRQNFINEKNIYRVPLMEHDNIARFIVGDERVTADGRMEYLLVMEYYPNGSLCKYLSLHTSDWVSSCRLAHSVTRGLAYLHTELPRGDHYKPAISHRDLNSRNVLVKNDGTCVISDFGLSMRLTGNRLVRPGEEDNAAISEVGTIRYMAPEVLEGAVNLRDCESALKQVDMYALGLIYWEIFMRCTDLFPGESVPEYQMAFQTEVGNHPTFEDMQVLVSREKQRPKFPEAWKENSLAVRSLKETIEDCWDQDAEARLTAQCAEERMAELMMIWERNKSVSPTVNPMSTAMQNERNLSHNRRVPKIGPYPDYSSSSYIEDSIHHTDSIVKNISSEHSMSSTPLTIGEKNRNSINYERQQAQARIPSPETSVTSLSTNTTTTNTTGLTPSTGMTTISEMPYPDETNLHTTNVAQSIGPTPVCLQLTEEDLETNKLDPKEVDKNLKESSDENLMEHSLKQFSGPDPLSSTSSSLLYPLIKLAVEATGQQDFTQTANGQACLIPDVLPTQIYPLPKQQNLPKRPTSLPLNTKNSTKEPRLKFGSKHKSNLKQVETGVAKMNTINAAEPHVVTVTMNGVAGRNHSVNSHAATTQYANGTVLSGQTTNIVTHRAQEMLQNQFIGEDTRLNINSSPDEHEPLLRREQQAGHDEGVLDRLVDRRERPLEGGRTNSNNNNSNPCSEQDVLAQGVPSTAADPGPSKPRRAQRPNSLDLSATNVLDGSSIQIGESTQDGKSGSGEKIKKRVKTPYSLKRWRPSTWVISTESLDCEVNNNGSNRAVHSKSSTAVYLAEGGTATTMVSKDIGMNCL
Chain of TGF-beta receptor type-1 (Homo sapiens) (P36897 whole entry, the tested form may be a part): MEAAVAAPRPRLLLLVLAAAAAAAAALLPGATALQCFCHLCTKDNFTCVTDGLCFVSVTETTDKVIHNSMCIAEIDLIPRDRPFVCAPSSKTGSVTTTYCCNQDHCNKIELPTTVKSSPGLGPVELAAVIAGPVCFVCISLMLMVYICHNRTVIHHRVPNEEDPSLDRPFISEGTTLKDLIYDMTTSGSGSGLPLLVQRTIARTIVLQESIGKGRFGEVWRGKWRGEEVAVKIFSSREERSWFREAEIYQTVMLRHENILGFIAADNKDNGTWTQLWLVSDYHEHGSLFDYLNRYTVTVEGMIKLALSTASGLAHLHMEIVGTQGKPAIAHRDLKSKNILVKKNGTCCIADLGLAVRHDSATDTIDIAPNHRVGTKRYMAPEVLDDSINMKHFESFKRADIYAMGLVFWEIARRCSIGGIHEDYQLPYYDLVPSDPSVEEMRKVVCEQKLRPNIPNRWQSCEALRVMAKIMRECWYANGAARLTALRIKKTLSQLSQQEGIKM

Structure (SMILES): Cc1cnc(N)nc1OCC(C)(C)CO
- fraction unbound [1]: 0.46
- inhibition [2]: inactive
- inhibition [3]: inactive
- inhibition [4]: inactive
- inhibition [5]: inactive
- inhibition [6]: inactive
- inhibition [7]: inactive
- inhibition [8]: inactive
- inhibition [9]: inactive
- inhibition [10]: inactive
- inhibition [11]: inactive
- inhibition [12]: inactive
- inhibition [13]: inactive
- inhibition [14]: inactive
- inhibition [15]: inactive
- inhibition [16]: inactive
- inhibition [17]: inactive
- inhibition [18]: inactive
- inhibition [19]: inactive
- inhibition [20]: inactive
- inhibition [21]: inactive
- inhibition [22]: inactive
- inhibition [23]: inactive
- inhibition [24]: inactive
- inhibition [25]: inactive
- inhibition [26]: inactive
- inhibition [27]: inactive
- inhibition [28]: inactive
- half-life [29]: 1.5 h
- half-life [30]: 86 h
- half-life [31]: 58 h
- fraction unbound [32]: 0.46
- Activity (MDA-MB-231): inactive
- Activity (HCT-116 [33]): inactive
- Activity (U2OS [34]): inactive
- Activity (BJ [35]): Non-toxic
- Activity (HMEC [36]): Non-toxic
- Activity (MRC5 [37]): Non-toxic
- Activity (HCT-116 [38]): inactive
- Activity (SW480): inactive
- Activity (U2OS [39]): inactive
- Activity (BJ [40]): Non-toxic
- Activity (HMEC [41]): Non-toxic
- Activity (MRC5 [42]): Non-toxic
